Measured values from different studies.
Lines come from different studies, so protocols differ.
CDK14: Cyclin-dependent kinase 14 (CDK14, Homo sapiens, UniProt O94921)
CDK14 with cyclin Y: Cyclin-dependent kinase 14, with cyclin Y (CDK14, Homo sapiens, UniProt O94921)

`Cn1nc(C(F)(F)F)cc1-c1cnc(N2CCc3cc(S(=O)(=O)Nc4c(F)cc(Cl)cc4F)cc(N4CCCC4=O)c32)nc1` gave a remaining binding of 100% (CDK14; cell-free assay; competition with immobilised ligand; 1 µM).
With `Fc1cccc(-n2cnc3c(NCc4nc5c(F)c(F)ccc5[nH]4)nc(N4CCOCC4)nc32)c1` the binding vs control was 55% (CDK14; binding; competition with immobilised ligand; 10 µM).
For `CCC(=N\O)/C(C)=C/c1ccc(F)cc1`, the remaining binding was 91% (CDK14; cell-free assay; competition with immobilised ligand; 1 µM).
`Cc1ccc(C(=O)Nc2ccc(CN3CCN(C)CC3)c(C(F)(F)F)c2)cc1C#Cc1cnc2cccnn12` has a remaining activity of 68% (CDK14; enzyme activity; inhibitor; 23.5 nM).
For `CC1CCCN1c1nccc(-c2cnn3ncccc23)n1` (stereo not drawn), the remaining binding was 100% (CDK14; binding; 1 µM).
With `Cc1ccc(C(=O)NCc2ccsc2)cc1C#Cc1cn(C(C)C)c2ncnc(N)c12` the activity vs control was 92% (CDK14 with cyclin Y; enzyme activity; inhibitor; 1 µM).
`Nc1ncnc2occ(-c3ccc(NC(=O)Nc4cc(C(F)(F)F)ccc4F)cc3)c12` gave a remaining signal of 0.1% (CDK14; cell-free assay; inhibitor; 20 µM).
`O=C(Nc1cnn(-c2csc(C(=O)NC3COC3)c2)c1)Nc1ccccc1Cl` gave a remaining activity of 107% (CDK14; enzyme activity; inhibitor; 5 µM).
For `O=[N+]([O-])c1cccc2[nH]c(CNc3nc(N4CCOCC4)nc4c3ncn4-c3ccsc3)nc12`, the binding vs control was 40% (CDK14; binding; competition with immobilised ligand; 10 µM).
For `COc1cc(Cl)c(C(=O)N[C@@H](CN[C@H]2CC[C@@H](N)CC2)Cc2ccc(C#N)cc2)cc1-c1ccc(CN[C@H](C)c2ccc(C)cc2)o1`, the remaining activity was 99% (CDK14 with cyclin Y; enzyme activity; inhibitor; 1 µM).
The remaining activity of `Cc1sc(C(=O)NC2COC2)cc1-n1cc(NC(=O)Nc2c(F)cccc2Cl)cn1` is reported as 100% (CDK14; enzyme activity; inhibitor; 10 µM).
`CN1CC(Oc2cnc(C#N)cc2-c2ccn3nc(NC(=O)C4CC4)cc3c2)C1` gave an inhibition of -11% (CDK14 with cyclin Y; enzyme activity; inhibitor; 1 µM).
